Measured values taken from ChEMBL document CHEMBL1138498 (J Med Chem, 2009).

Key:
Meriones unguiculatus [1] = assay: Inhibition of GR-73632-induced foot tapping in po dosed Mongolian gerbil assessed as duration of repetitive hind foot tapping administered 1 hr before GR-73632 challenge; assay type: functional; conditions: read-out: ID50 (the source's name)
How it was run: (§1)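 Male Mongolian gerbils (45-70 g), at least seven per group, received vehicle or compound orally (10 mL/kg) at 1, 2, 4 or 8 h before icv GR73632 (3 pmol/5 µL). Foot tapping was then scored. Doses were compared by ANOVA with Dunnett's test.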

[2] = Bioavailability in rat; assay type: ADME, organism-based; conditions: in vivo
[3] = Ratio of drug level in brain to plasma in rat at 1 mg/kg, iv after 5 mins
[4] = Half life in rat; assay type: ADME, organism-based; conditions: in vivo
Meriones unguiculatus [5] = assay: Inhibition of GR-73632-induced foot tapping in po dosed Mongolian gerbil assessed as duration of repetitive hind foot tapping administered 1 hr before GR-73632 challenge measured after 4 hrs; assay type: functional; conditions: read-out: ID50 (the source's name); how it was run: as §1
Meriones unguiculatus [6] = assay: Inhibition of GR-73632-induced foot tapping in po dosed Mongolian gerbil assessed as duration of repetitive hind foot tapping administered 1 hr before GR-73632 challenge measured after 2 hrs; assay type: functional; conditions: read-out: ID50 (the source's name); how it was run: as §1
Substance-P receptor [7] = target: T1, Substance-P receptor (Homo sapiens, UniProt P25103); conditions: CHO
Substance-P receptor [8] = target: T1, Substance-P receptor; conditions: CHO; remark: listed apart in the source
[9] = Half life in dog; assay type: ADME, organism-based, Canis lupus familiaris; conditions: in vivo
Meriones unguiculatus [10] = assay: Inhibition of GR-73632-induced foot tapping in po dosed Mongolian gerbil assessed as duration of repetitive hind foot tapping administered 1 hr before GR-73632 challenge measured after 1 hr; assay type: functional; conditions: read-out: ID50 (the source's name); how it was run: as §1
Meriones unguiculatus [11] = assay: Inhibition of GR-73632-induced foot tapping in po dosed Mongolian gerbil assessed as duration of repetitive hind foot tapping administered 1 hr before GR-73632 challenge measured after 8 hrs; assay type: functional; conditions: read-out: ID50 (the source's name); how it was run: as §1
[12] = Plasma clearance in dog; assay type: ADME, organism-based, Canis lupus familiaris
[13] = Plasma clearance in rat; assay type: ADME, organism-based
[14] = Bioavailability in dog; assay type: ADME, organism-based, Canis lupus familiaris; conditions: in vivo
Substance-P receptor [15] = target: T1, Substance-P receptor; assay: Displacement of [3H]substance P from human recombinant NK1 receptor expressed in CHO cells; assay type: cell-based

T1 sequence (P25103 whole entry): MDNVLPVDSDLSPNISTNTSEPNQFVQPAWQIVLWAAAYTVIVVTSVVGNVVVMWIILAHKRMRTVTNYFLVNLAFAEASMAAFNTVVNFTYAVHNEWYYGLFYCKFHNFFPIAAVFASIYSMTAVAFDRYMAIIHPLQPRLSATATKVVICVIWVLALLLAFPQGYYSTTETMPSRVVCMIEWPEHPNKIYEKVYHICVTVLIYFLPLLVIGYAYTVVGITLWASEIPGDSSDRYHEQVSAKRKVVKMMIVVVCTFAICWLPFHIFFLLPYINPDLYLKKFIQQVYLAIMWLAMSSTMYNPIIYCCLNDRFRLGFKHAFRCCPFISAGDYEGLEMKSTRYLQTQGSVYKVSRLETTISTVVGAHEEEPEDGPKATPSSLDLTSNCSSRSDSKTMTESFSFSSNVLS

For `Cc1cc(F)ccc1[C@H]1CNCCN1C(=O)N(C)[C@H](C)c1cc(C(F)(F)F)cc(C(F)(F)F)c1` [VESTIPITANT], the ED50 (Meriones unguiculatus [1]) was 0.014 mg/kg, the bioavailability [2] was 44% and the Kp at 5 min [3] was 1.3. It also gave a half-life [4] of 5 h, an ED50 (Meriones unguiculatus [5]) of 0.002 mg/kg and an ED50 (Meriones unguiculatus [6]) of 0.007 mg/kg. For the same compound, the T1/2 (Substance-P receptor [7]) was 0.995 h, the pKb (Substance-P receptor [8]) was 9.87 and the half-life [9] was 11 h. The ED50 (Meriones unguiculatus [10]) was 0.014 mg/kg, the ED50 (Meriones unguiculatus [11]) was 0.027 mg/kg and the clearance [12] was 15 mL/min/kg. It also gave a clearance [13] of 19 mL/min/kg and a bioavailability [14] of 71%.

For `Cc1cc(F)ccc1C1CNCCN1C(=O)N(C)Cc1cc(C(F)(F)F)cc(C(F)(F)F)c1` (racemic), the Ki (Substance-P receptor [15]) was 1.29 nM.

With `Cc1cc(F)ccc1[C@@H]1CNCCN1C(=O)N(C)Cc1cc(C(F)(F)F)cc(C(F)(F)F)c1` the ED50 (Meriones unguiculatus [1]) was 5.6 mg/kg and the Ki (Substance-P receptor [15]) was 18.2 nM.

For `Cc1cc(F)ccc1N1CCNCC1C(=O)N(C)Cc1cc(C(F)(F)F)cc(C(F)(F)F)c1` (centres undefined), the pKb (Substance-P receptor [8]) was 8.56 and the Ki (Substance-P receptor [15]) was 8.71 nM.

Compound `CC(=O)O.Cc1cc(F)ccc1[C@H]1CNCCN1C(=O)N(C)[C@@H](C)c1cc(C(F)(F)F)cc(C(F)(F)F)c1` has an ED50 (Meriones unguiculatus [1]) of 0.036 mg/kg.

`COc1ccc(-n2nnnc2C(F)(F)F)cc1CN[C@H]1CCCN[C@H]1c1ccccc1` [VOFOPITANT] gave an ED50 (Meriones unguiculatus [1]) of 0.6 mg/kg and a Ki (Substance-P receptor [15]) of 0.0501 nM.

`Cc1cc(F)ccc1[C@H]1CNCCN1C(=O)N(C)Cc1cc(C(F)(F)F)cc(C(F)(F)F)c1` showed an ED50 (Meriones unguiculatus [1]) of 0.2 mg/kg and an ED50 (Meriones unguiculatus [11]) of 0.3 mg/kg.
